Experimental data published in ChEMBL document CHEMBL1121371, “Antihypertensive 5,6-diarylpyridazin-3-ones” (1980).
Active and inactive are the calls of the source. The rule behind the calls is not given here.

What was measured:
Rattus norvegicus [1] = assay: Antihypertensive activity in spontaneously hypertensive rats was measured as average blood pressure at 100 mg/kg, p.o. after 24 hours of postdose-1.; format: functional; details: route oral
Outline: (§1)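 Spontaneously hypertensive rats aged 12 to 16 weeks, in groups of five with systolic pressure of 170 mmHg or more. Oral dosing as a solution or suspension in 0.25% methylcellulose, 5 mL/kg, with a vehicle control group. Tail-cuff systolic pressure was read predose and 4 and 24 h after each of two doses. Values were compared with predose by Student's t test.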

Rattus norvegicus [2] = assay: Antihypertensive activity in spontaneously hypertensive rats was measured as average blood pressure at 100 mg/kg, p.o. before predose; format: functional; details: route oral; outline: as §1
Rattus norvegicus [3] = assay: Antihypertensive activity in spontaneously hypertensive rats was measured as average blood pressure at 100 mg/kg, po after 24 hours of postdose-2; format: functional; outline: as §1
Rattus norvegicus [4] = assay: Antihypertensive activity in spontaneously hypertensive rats was measured as average blood pressure at 100 mg/kg, p.o. after 4 hours of postdose-2; format: functional; details: route oral; outline: as §1
Rattus norvegicus [5] = assay: Antihypertensive activity in spontaneously hypertensive rats was measured as average blood pressure at 100 mg/kg, p.o. after 4 hours of postdose-1.; format: functional; details: route oral; outline: as §1
Rattus norvegicus [6] = assay: Antihypertensive activity in spontaneously hypertensive rats was measured as average blood pressure at 30 mg/kg, p.o. after 24 hours of postdose-2; format: functional; details: route oral; outline: as §1
Rattus norvegicus [7] = assay: Antihypertensive activity in spontaneously hypertensive rats was measured as average blood pressure at 30 mg/kg, po after 4 hours of postdose-1.; format: functional; outline: as §1
Rattus norvegicus [8] = assay: Antihypertensive activity in spontaneously hypertensive rats was measured as average blood pressure at 10 mg/kg, p.o. after 24 hours of postdose-1; format: functional; details: route oral; outline: as §1
Rattus norvegicus [9] = species: Rattus norvegicus; assay: Antihypertensive activity in spontaneously hypertensive rats was measured as decrease in heart rate; (-)=decreased heart rate; format: functional, organism-based
Rattus norvegicus [10] = assay: Antihypertensive activity in spontaneously hypertensive rats was measured as average blood pressure at 10 mg/kg, p.o. after 4 hours of postdose-2; format: functional; details: route oral; outline: as §1
Rattus norvegicus [11] = assay: Antihypertensive activity in spontaneously hypertensive rats was measured as average blood pressure at 30 mg/kg, p.o. before predose; format: functional; details: route oral; outline: as §1
Rattus norvegicus [12] = assay: Antihypertensive activity in spontaneously hypertensive rats was measured as average blood pressure at 10 mg/kg, p.o. after 4 hours of postdose-1.; format: functional; details: route oral; outline: as §1
Rattus norvegicus [13] = assay: Antihypertensive activity in spontaneously hypertensive rats was measured as average blood pressure at 30 mg/kg, p.o. after 4 hours of postdose-2; format: functional; details: route oral; outline: as §1
Rattus norvegicus [14] = assay: Antihypertensive activity in spontaneously hypertensive rats was measured as average blood pressure at 10 mg/kg, p.o. after 24 hours of postdose-2; format: functional; details: route oral; outline: as §1
Rattus norvegicus [15] = assay: Antihypertensive activity in spontaneously hypertensive rats was measured as average blood pressure at 10 mg/kg, p.o. before predose; format: functional; details: route oral; outline: as §1
Rattus norvegicus [16] = assay: Antihypertensive activity in spontaneously hypertensive rats was measured as average blood pressure at 100 mg/kg, p.o. after 4 hours of postdose-1; format: functional; details: route oral; outline: as §1
Rattus norvegicus [17] = assay: Antihypertensive activity in spontaneously hypertensive rats was measured as average blood pressure at 30 mg/kg, p.o. after 24 hours of postdose-1; format: functional; details: route oral; outline: as §1
Rattus norvegicus [18] = assay: Antihypertensive activity in spontaneously hypertensive rats, measured as average blood pressure at 100 mg/kg, p.o. before predose; No significant lowering of blood pressure; format: functional, organism-based; parameters: dose 100 mg/kg

**Q.** How did the BP (Rattus norvegicus [1]) turn out when `CCOC(=O)N1CCN(CCn2nc(-c3ccc(Cl)cc3)c(-c3ccc(Cl)cc3)c(C(C)=O)c2=O)CC1` was run?
**A.** 182 mmHg

**Q.** What about the BP (Rattus norvegicus [2]) of the same compound?
**A.** 200 mmHg

**Q.** What about the BP (Rattus norvegicus [3]) of the same compound?
**A.** 183 mmHg

**Q.** What about the BP (Rattus norvegicus [4]) of the same compound?
**A.** 151 mmHg

**Q.** What about the BP (Rattus norvegicus [5]) of the same compound?
**A.** 186 mmHg

**Q.** With `CC(=O)c1c(-c2ccc(Cl)cc2)c(-c2ccc(Cl)cc2)nn(CCN2CCCC2)c1=O` as the compound, how does the BP (Rattus norvegicus [6]) read?
**A.** 199 mmHg

**Q.** And the BP (Rattus norvegicus [7])?
**A.** 200 mmHg

**Q.** And the BP (Rattus norvegicus [8])?
**A.** 204 mmHg

**Q.** And the BP (Rattus norvegicus [1])?
**A.** 138 mmHg

**Q.** What about the BP (Rattus norvegicus [2]) of the same compound?
**A.** 192 mmHg

**Q.** What about the BP (Rattus norvegicus [3]) of the same compound?
**A.** 146 mmHg

**Q.** What about the BP (Rattus norvegicus [9]) of the same compound?
**A.** inactive

**Q.** What about the BP (Rattus norvegicus [10]) of the same compound?
**A.** 202 mmHg

**Q.** What about the BP (Rattus norvegicus [4]) of the same compound?
**A.** 142 mmHg

**Q.** What about the BP (Rattus norvegicus [11]) of the same compound?
**A.** 212 mmHg

**Q.** And the BP (Rattus norvegicus [12])?
**A.** 205 mmHg

**Q.** And the BP (Rattus norvegicus [13])?
**A.** 191 mmHg

**Q.** And the BP (Rattus norvegicus [14])?
**A.** 207 mmHg

**Q.** And the BP (Rattus norvegicus [15])?
**A.** 208 mmHg

**Q.** What about the BP (Rattus norvegicus [16]) of the same compound?
**A.** 155 mmHg

**Q.** What about the BP (Rattus norvegicus [17]) of the same compound?
**A.** 187 mmHg

**Q.** What does the source list for `COCCn1nc(-c2ccc(Cl)cc2)c(-c2ccc(Cl)cc2)c(C(C)=O)c1=O`?
**A.** BP (Rattus norvegicus [1]): 148 mmHg; BP (Rattus norvegicus [2]): 186 mmHg; BP (Rattus norvegicus [3]): 158 mmHg; BP (Rattus norvegicus [4]): 144 mmHg; BP (Rattus norvegicus [16]): 142 mmHg

**Q.** Which BP (Rattus norvegicus [18]) does the source give for `O=c1c(-c2cccc(Cl)c2)c(-c2ccccc2)c(-c2ccccc2)nn1CCO` here?
**A.** Not significant

**Q.** With `COC(=O)Cn1nc(-c2ccc(Cl)cc2)c(-c2ccc(Cl)cc2)c(C(C)=O)c1=O` as the compound, how does the BP (Rattus norvegicus [18]) read?
**A.** Not significant

**Q.** `CC(=O)c1c(-c2ccc(Cl)cc2)c(-c2ccc(Cl)cc2)nn(CC[N+](C)(C)C)c1=O` was tested. Which BP (Rattus norvegicus [18]) did it give?
**A.** Not significant

**Q.** With `Oc1nnc(-c2ccccc2)c(-c2ccccc2)c1-c1ccc(Cl)cc1` as the compound, how does the BP (Rattus norvegicus [18]) read?
**A.** Not significant

**Q.** Which BP (Rattus norvegicus [18]) does the source give for `C/C(=N\N)c1c(O)nnc(-c2ccccc2)c1-c1ccccc1` here?
**A.** Not significant

**Q.** How did the BP (Rattus norvegicus [18]) turn out when `CC(=O)c1c(-c2ccc(Cl)cc2)c(-c2ccc(Cl)cc2)nn(CCCCCO)c1=O` was run?
**A.** Not significant

**Q.** Which results are given for `C[C@](N)(Cc1ccc(O)c(O)c1)C(=O)O` [METHYLDOPA]?
**A.** BP (Rattus norvegicus [1]): 174 mmHg; BP (Rattus norvegicus [2]): 178 mmHg; BP (Rattus norvegicus [3]): 166 mmHg; BP (Rattus norvegicus [4]): 155 mmHg; BP (Rattus norvegicus [16]): 161 mmHg

**Q.** Which BP (Rattus norvegicus [18]) does the source give for `CC(=O)Nc1ccc(-c2c(-c3ccc(Cl)cc3)c(-c3ccc(Cl)cc3)nn(CCO)c2=O)cc1` here?
**A.** Not significant

**Q.** Which BP (Rattus norvegicus [18]) does the source give for `Oc1nnc(-c2ccccc2)c(-c2ccccc2)c1-c1cccc(Cl)c1` here?
**A.** Not significant

**Q.** For `CC(=O)c1c(-c2ccc(Cl)cc2)c(-c2ccc(Cl)cc2)nn(CCCCCCN2C(=O)c3ccccc3C2=O)c1=O`, which BP (Rattus norvegicus [18]) is on record?
**A.** Not significant

**Q.** With `CC(=O)Cn1nc(-c2ccc(Cl)cc2)c(-c2ccc(Cl)cc2)c(C#N)c1=O` as the compound, how does the BP (Rattus norvegicus [18]) read?
**A.** Not significant

**Q.** Which results are given for `CC(=O)c1c(-c2ccc(Cl)cc2)c(-c2ccc(Cl)cc2)nn(CCN2CCCCC2)c1=O`?
**A.** BP (Rattus norvegicus [1]): 163 mmHg; BP (Rattus norvegicus [2]): 192 mmHg; BP (Rattus norvegicus [3]): 176 mmHg; BP (Rattus norvegicus [4]): 165 mmHg; BP (Rattus norvegicus [5]): 180 mmHg

**Q.** With `Cc1ccc(-c2nn(CCO)c(=O)c(-c3ccccc3)c2-c2ccc(C)cc2)cc1` as the compound, how does the BP (Rattus norvegicus [18]) read?
**A.** Not significant
